E-selectin induc: E-selectin induction in HUVECs, primary screen, imaging, HUVEC, immunofluorescence imaging, single point; normalized: neutral wells 0, TNF-alpha wells 100; P16581; activation, % at 7.58 µM; 260,000 compounds, 0.37% hits;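 active = mean E-selectin-positive cell signal at least 10% of the positive control, reached in at least 60% of replicates, without over 20% cell loss; inconclusive = no rule given, readout overlaps actives, possibly toxicity-flagged; inactive = the rest, including those meeting only one limit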
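Test system – human umbilical vein endothelial cells (HUVEC), E-selectin induction · Input – 3,000 HUVEC seeded per well · Buffer or medium – EGM-2, gelatin · Compound dosing – single-point compound dose · Detection – immunofluorescence imaging · Measure – percent E-selectin-positive cells · Controls – TNF-alpha high, DMSO low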
AF4-AF9 inh: inhibitors of AF4 peptide binding to AF9, primary screen, biochemical, AlphaScreen, biotin-AF4 peptide, FLAG-AF9, single point; Protein AF-9 (Homo sapiens), P42568; inhibition, % at 10 µM; 350,000 compounds, 0.47% hits; AID 651704, 2012;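 active = every replicate reaching a set inhibition limit, whatever the replicate mean, cut at about 25% in these data; inconclusive = mean inhibition reaches that limit but some replicates miss it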;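 note: 0% = plate neutral control median and 100% = total signal loss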
Ecoli rRNA inh: reduced GFP signal of wild-type E. coli, primary screen, bacterial rRNA inhibitor project, GFP/RFP fluorescence, OD600, single point; E. coli WT GFP vs humanized-ribosome RFP mutants, 24 h; stronger effect = lower value; DMSO median 0, no signal -100; GFP signal change (wild-type ribosome), % (no concentration beside the values); 350,000 compounds, 1.6% hits;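 active = significant combined selectivity score with lowered wild-type GFP, culture density cut under 30%, mutant RFP and density less affected; inactive = any of these conditions unmet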
GSIS activator: GLuc luminescence reporter in INS-1E cells, primary screen for activators of glucose-dependent secretion of insulin; INS-1E GLuc reporter insulin secretion, 2-3 h; activation, % at 16.6 µM; 370,000 compounds, 0.61% hits; AID 743287, 2014;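 active = lowest replicate activation of at least 40%, so every replicate reaches that level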;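 note: 0% = median of neutral control wells and 100% = median of IBMX positive control wells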
RAD52 anneal inh: RAD52 DNA annealing inhibitors, primary screen, biochemical, FRET, single point, set 2 | recombinant RAD52 DNA annealing, FRET fluorescence | inhibition, % at 18.7 µM | 360,000 compounds, 0.46% hits | AID 651710, 2012;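 active = every replicate showing at least 50% inhibition; inconclusive = mean inhibition at least 50% but not in every replicate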
RAD54 inh: inhibitors of human RAD54 branch migration, primary screen, biochemical, fluorescence, single point. RAD54 Holliday junction branch migration, FAM/BHQ fluorescence. DNA repair and recombination protein RAD54-like (Homo sapiens), Q92698. 360,000 compounds, 0.14% hits. inhibition, % at 10.4 µM;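 active = mean normalized replicate activity at least 40 and at least half of replicates scoring 40 or more; inconclusive = only one of the two criteria met; inactive = mean below 40 and under half of replicates reaching 40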;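 note: 0% = median of neutral control wells and 100% = median of positive control wells; inhibitors cause a drop in the FAM fluorescence signal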
Target sequence (Q92698 whole entry, looked up): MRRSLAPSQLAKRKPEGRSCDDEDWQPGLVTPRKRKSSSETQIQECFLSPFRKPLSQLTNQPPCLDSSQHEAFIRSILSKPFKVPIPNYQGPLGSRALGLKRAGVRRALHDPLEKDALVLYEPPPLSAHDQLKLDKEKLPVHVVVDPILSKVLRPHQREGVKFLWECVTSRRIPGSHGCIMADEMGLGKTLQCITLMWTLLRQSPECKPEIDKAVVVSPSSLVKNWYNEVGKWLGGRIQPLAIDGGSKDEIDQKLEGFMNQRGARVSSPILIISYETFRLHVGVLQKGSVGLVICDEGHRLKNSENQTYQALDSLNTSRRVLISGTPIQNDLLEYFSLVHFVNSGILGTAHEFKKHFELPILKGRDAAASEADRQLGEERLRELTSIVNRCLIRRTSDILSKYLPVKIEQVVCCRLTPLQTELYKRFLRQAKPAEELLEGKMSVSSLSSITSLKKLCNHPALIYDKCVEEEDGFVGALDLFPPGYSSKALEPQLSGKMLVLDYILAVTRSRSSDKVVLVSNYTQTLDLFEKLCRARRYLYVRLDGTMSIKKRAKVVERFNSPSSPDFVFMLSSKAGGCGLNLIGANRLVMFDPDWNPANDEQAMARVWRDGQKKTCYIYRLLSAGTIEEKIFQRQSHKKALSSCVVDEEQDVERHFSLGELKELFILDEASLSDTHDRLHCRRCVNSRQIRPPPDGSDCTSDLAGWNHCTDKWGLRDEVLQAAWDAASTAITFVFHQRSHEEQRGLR
AID977621: growth inhibition of wild-type GFP E. coli, dose response, H69 mutant RFP, cherry-pick | shares compounds with Ecoli rRNA inh | E. coli wild-type GFP strain growth, fluorescence, 24 h | activity change, negative = inhibition at 50 µM | 1,900 tested, under 10 active;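 active = Wild-type ribosome reporter drop at least double the humanized mutant ribosome reporter drop, growth loss under a set limit; inconclusive = no clear call, values can overlap the other calls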;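 note: wild-type GFP and H69 mutant RFP strains grown together 50/50 in each well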
AID977628: E. coli growth inhibition, wild-type GFP versus h24 humanized RFP strain, dose response, h24 mutant RFP vs wild-type GFP, cherry-pick | 1,900 tested, under 10 active | E. coli WT GFP strain growth, fluorescence, 24 h | activity change, negative = inhibition at 50 µM | shares compounds with Ecoli rRNA inh;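 active = compound lowering the normal-ribosome reporter at least twice as much as the humanized-ribosome reporter, growth loss under a set limit; inconclusive = no clear call, values can overlap the other calls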;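 note: wild-type GFP and h24 humanized RFP strains co-cultured 1 to 1 per well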
Starred values were filed as active, the others as inactive; ? = inconclusive; . = not tested or not shown; ! = a repeat was not active. Only some compounds are listed: those with a hit (about 2.6% of all), similar ones and a draw of the others.

SMILES	E-selectin induc	AF4-AF9 inh	Ecoli rRNA inh	GSIS activator	RAD52 anneal inh	RAD54 inh	AID977621	AID977628
CCN(CC)CCOc1ccc(Br)cc1	.	.	.	20	.	-7	.	.
O=S(=O)(c1ccc(F)cc1)N1C[C@@H]2N[C@H](C1)C2c1ccc(/C=C/c2ccccc2)cc1 (stereo partly specified)	0	.	-28*!	3	.	.	-1.3	.
Cc1ccc(S(=O)(=O)Nc2cccc3c2O[C@@H](CN(C)C(=O)NC(C)C)[C@@H](C)CN([C@H](C)CO)C3=O)cc1	1	-1	1	-8	0	7	.	.
C[C@@H]1CCCCO[C@H](CN(C)C)[C@H](C)CN([C@@H](C)CO)C(=O)c2cc(NC(=O)Nc3cccc4ccccc34)ccc2O1	0	4	-36*	13	33	12	-3.2	0.029
Cc1cc(Cl)ccc1OCCCC(=O)OCC(N)=O	?	-4	-18*	7	-21	-9	-20	?
COc1ccc(N2CCN(c3nc4c(c(=O)n(C)c(=O)n4C)n3Cc3ccccc3)CC2)cc1	.	.	.	.	.	5	.	.
CCN(CC)CC(=O)Nc1ccc(-c2ccc(NC(=O)CN(CC)CC)c(OC)c2)cc1OC	.	1	-23*	-4	7	.	-25	.
Cc1ccc(NC(=O)c2ccc([N+](=O)[O-])s2)cc1S(=O)(=O)N1CCOCC1	.	2	-40*	-2	-11	1	?	-12
O=C(OCC1COc2ccccc2O1)c1ccccc1F (stereo unspecified)	.	2	-20*	-2	1	-15	-0.3	-2.7
CN(C)CC#Cc1ccc([C@@H]2[C@@H](CO)N3CCCCN(C(=O)Nc4cc(F)ccc4F)C[C@H]23)cc1	1	5	4	23	22	12	.	.
C/C=C/c1ccc2c(c1)O[C@@H](CN(C)C(=O)Nc1cc(F)ccc1F)[C@H](C)CN([C@@H](C)CO)S2(=O)=O	0	5	-7	-20	-2	-14	.	.
Cc1ccccc1Nc1c(-c2cccnc2)nc2ccc(Br)cn12	0	1	-25*	-2	-11	.	6.9	0.28
O=C1CCCc2c1nc(-c1ccc([N+](=O)[O-])cc1)n2O	4	-6	-18*	12	-10	.	?	?
O=C(/C=C/c1ccccc1)Nc1scc(-c2ccccc2)c1C(=O)O	4	-1	-44	-21	-11	.	.	.
Cc1noc(C)c1S(=O)(=O)Nc1ccc2c(c1)C(=O)N([C@@H](C)CO)C[C@@H](C)[C@H](CN(C)C(=O)c1ccccc1)OCCCC[C@H](C)O2	0	-10	-3	-3	19	-6	.	.
CCCC(=O)Nc1ccc2c(c1)OC[C@@H](C)N(Cc1ccccn1)C[C@@H](C)[C@H](OC)CN(C)C2=O	0	-1	-2	2	10	-4	.	.
CN1CCN(C(=O)C[C@H]2CC[C@@H]3[C@@H](COc4ccc(NC(=O)c5cscn5)cc4C(=O)N3C)O2)CC1	0	-3	2	0	10	0	.	.
COc1ccc(S(=O)(=O)n2cccc2)cc1	0	-9	-23*	-2	-11	2	?	?
c1ccc2c(c1)Nc1cc3ccccc3cc1S2	9	1	-21*	15	-14	.	-5.3	-7.6
CCC(=O)N(C)C[C@@H]1Oc2ncc(C#Cc3ccncc3)cc2C(=O)N([C@H](C)CO)C[C@H]1C	1	-6	-4	3	0	-5	.	.
Cc1nc(S(=O)(=O)Cc2ccc(Cl)cc2)nc2c1CCC2	.	-1	8	-1	-15	-5	.	.
CN(C)S(=O)(=O)c1cccc(NC(=O)c2ccc3c(c2)S(=O)(=O)N=C2CCCCCN23)c1	1	-3	-20*	1	-27	-4	-13	-10
CC1CCCCN1CCCNC(=O)C1CCN(c2nnc(-n3cccc3)s2)CC1 (stereo unspecified)	.	8	12	-10	47	-1	.	.
CC(=O)N1CCOc2ccc(S(=O)(=O)N(C)c3ccc(C)cc3)cc21	.	-2	-21*	2	-14	-3	-13	.
Cc1nn(-c2ccc(N3CCCCC3)nn2)c(C)c1CCC(=O)Nc1ccc(F)cc1	.	-2	-28*	-21	-6	1	-17	?
SMILES	E-selectin induc	AF4-AF9 inh	Ecoli rRNA inh	GSIS activator	RAD52 anneal inh	RAD54 inh	AID977621	AID977628
CCC1CCCCN1C(=O)CSc1nnc(-c2cccc(Cl)c2)o1 (stereo unspecified)	.	-1	-26*	-22	-8	3	-12	-15
COc1ccc(N2C(=O)C3C(c4ccc(C(=O)O)cc4)NC(Cc4ccccc4)(C(=O)O)C3C2=O)c([N+](=O)[O-])c1 (stereo unspecified)	4	-2	-19*	-11	-13	.	3.8	3.9
COc1ccc(OC)c(NC(=O)Nc2ccc(O)c3ccccc23)c1	0	2	.	.	0	-7	.	.
C#CCOCCOCCOCCNc1nc(N2CCN(C(=O)[C@H](CCCN=C(N)N)n3cc(C(N)[C@H](C)CC)nn3)CC2)nc(N2CCN(C(=O)[C@H](CCCN=C(N)N)n3cc(C(N)[C@@H](C)CC)nn3)CC2)n1 (stereo partly specified)	.	.	.	.	.	-1	.	.
CO[C@H]1CN(C)C(=O)c2ccc(NC(=O)C3CC3)cc2OC[C@H](C)N(Cc2cccc(F)c2)C[C@H]1C	0	.	-2	-21	.	8	.	.
CCn1c(SCC(=O)NNC(=S)Nc2ccccc2)nnc1-c1ccc(Cl)cc1	.	-3	-2	-2	-2	-2	.	.
Cn1cc(Br)c(C(=O)NNC(=O)c2ccc(Br)cc2)n1	-1	-1	.	.	-8	.	.	.
CC(=O)NS(=O)(=O)c1ccc(NC(=O)COc2ccc(C(=O)c3ccccc3)cc2)cc1	.	13	-27*	13	-17	-12	?	.
CCN(CC(=O)Nc1cccc(S(=O)(=O)N2CCCC2)c1)CC(=O)Nc1ccccc1OC	2	2	-18*	-19	-9	.	-8.9	-17
